ERAP1 inh = human ERAP1 aminopeptidase inhibitors, primary screen, biochemical, single point, plate reader; Endoplasmic reticulum aminopeptidase 1 (Homo sapiens), Q9NZ08; recombinant ERAP1, Leu-AMC fluorescence, 60 min; inhibition, % at 10.7 µM; 340,000 compounds, 0.15% hits; AID 652197, 2013;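 active means mean replicate inhibition of at least 30%, or all replicates individually reaching that 30% level; inactive means mean below 30% and not every replicate reaching it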;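 further: 0% = neutral control wells and 100% = L-leucinethiol positive control wells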
SIRT5 inh = SIRT5 desuccinylase inhibitors, primary screen, biochemical, fluorescence imaging, single point, set 5; 330,000 compounds, 1.1% hits; Purified SirT5, succinyl-peptide AMC, trypsin-coupled fluorescence; NAD-dependent protein deacylase sirtuin-5, mitochondrial (Homo sapiens), Q9NXA8; inhibition, % at 15 µM; in the data active means inhibition above about 15%; inconclusive means no clear call, values can overlap the other calls
Target sequence (Q9NXA8 whole entry, looked up): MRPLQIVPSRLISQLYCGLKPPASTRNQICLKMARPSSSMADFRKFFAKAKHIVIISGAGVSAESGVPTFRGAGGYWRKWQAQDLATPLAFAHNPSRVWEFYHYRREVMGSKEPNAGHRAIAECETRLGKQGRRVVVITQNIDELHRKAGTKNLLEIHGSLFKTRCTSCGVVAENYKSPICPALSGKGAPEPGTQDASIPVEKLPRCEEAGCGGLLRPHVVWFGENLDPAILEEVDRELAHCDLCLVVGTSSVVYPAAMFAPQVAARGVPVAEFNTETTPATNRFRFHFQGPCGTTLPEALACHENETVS
E-sel inducer = E-selectin induction in HUVECs, primary screen, imaging, HUVEC, immunofluorescence imaging, single point; normalized: neutral wells 0, TNF-alpha wells 100; activation, % at 7.58 µM; 260,000 compounds, 0.37% hits;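 active means mean E-selectin-positive cell signal at least 10% of the positive control, reached in at least 60% of replicates, without over 20% cell loss; inconclusive means no rule given, readout overlaps actives, possibly toxicity-flagged; inactive means the rest, including those meeting only one limit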
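Test system – human umbilical vein endothelial cells (HUVEC), E-selectin induction · Input – 3,000 HUVEC seeded per well · Buffer or medium – EGM-2, gelatin · Compound dosing – single-point compound dose · Detection – immunofluorescence imaging · Measure – percent E-selectin-positive cells · Controls – TNF-alpha high, DMSO low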
PglD DTNB = C. jejuni PglD acetyltransferase inhibitors, primary screen, biochemical, DTNB colorimetric, single point | UDP-N-acetylbacillosamine N-acetyltransferase PglD (Campylobacter jejuni) | purified PglD enzyme, DTNB colorimetric CoA detection | inhibition, % at 12.5 µM | 360,000 compounds, 0.098% hits | AID 602405, 2012; in the data active means inhibition above about 16%, passing the limit was not always enough; inconclusive means no clear call, values can overlap the other calls
DENV2 CPE rescue = inhibitors of DENV2 cytopathic effect, primary screen, cell-based, plate reader, single concentration; 350,000 compounds, 1.7% hits; DENV2-infected cells, cytopathic effect rescue; CPE inhibition, % at 9.99 µM; in the data active means CPE inhibition above about 20%, passing the limit was not always enough; inconclusive means no clear call, values can overlap the other calls; tested in BHK-21 cells;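 further: 0% = median of neutral control wells and 100% = median of positive control wells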
* marks the source's active call; other numbers are inactive results; ? = inconclusive; . = no result shown; ! = not confirmed by another sample. Sampled rows, rich in hits. Any-hit rate of the full collection: about 2.5%.

SMILES	ERAP1 inh	SIRT5 inh	E-sel inducer	PglD DTNB	DENV2 CPE rescue
O=C(c1ccc(F)cc1)N1CC(=O)N2[C@@H](CO)[C@@H](c3ccc(C#CC4CCCC4)cc3)[C@@H]2C1	1.7	-0.5	-0.6	.	43.6*
O=C(O)CSCCn1cccn1	.	.	.	-5.3	.
COc1ccc(NC(=O)N(C)C[C@H]2Oc3ccc(NC(=O)Nc4ccc(F)cc4)cc3C(=O)N([C@H](C)CO)C[C@H]2C)cc1	-1.2	-1.6	-0.1	-1.8	-11.6
C[C@H](CO)N1C[C@H](C)[C@@H](CN(C)CC2CC2)Oc2cc(-c3ccc(F)cc3)ccc2S1(=O)=O	-1.2	3.1	.	0.5	-5.1
CN1C(=O)c2cc(NC(=O)Nc3ccccc3F)ccc2OC[C@H]2O[C@H](CC(=O)NCc3ccc(-c4ccccc4)cc3)CC[C@@H]21	-2.6	10.7	0.0	-2.9	?
Cc1cccc(N/C=C(\[N+](=O)[O-])S(=O)(=O)c2ccccc2)c1	-0.4	39.5*	-2.6	.	-0.9
COc1ccc(S(=O)(=O)N2CCN(CC(=O)NC3CC3)CC2)cc1	-1.9	2.1	-3.8	-5.2	23.3*
O=C(Nc1cc(F)ccc1F)N[C@@H]1CC[C@H](CCNC(=O)c2cnccn2)O[C@@H]1CO	-0.1	-2.5	0.1	5.4	34.4*
O=C(O)CCC(=O)Nc1cccc(C(=O)Nc2cccc(Cl)c2)c1	.	.	.	6.8	.
CCC1CCCCN1C/C=C/c1ccccc1[N+](=O)[O-] (stereo not drawn)	3.0	-1.7	.	-0.7	-2.7
CCOC(=O)CN1CC23C=CC(O2)C(C(=O)NCc2ccc(C)cc2)C3C1=O (stereo not drawn)	0.2	-3.2	1.3	3.2	-2.8
CCOc1cc(OCC)cc(C(=O)N2CCC[C@@H]2C(=O)N2CCC[C@@H]2C(=O)NCc2ccccc2Cl)c1	.	-4.3	0.2	.	80.5*
COc1ccc(OCC(=O)Nc2ccc3c(c2)CCC3)cc1	3.3	-0.8	.	-2.5	?
N#CCc1ccc(NS(=O)(=O)c2cccs2)cc1	.	.	.	0.6	.
CC1Cc2cc(S(=O)(=O)N3CCC(C(=O)N4CCN(c5ccccc5F)CC4)CC3)ccc2N1C(=O)C1CC1 (stereo not drawn)	0.7	-1.6	.	-5.1	-1.4
Cc1nnc(NC(=O)CCn2c(=O)oc3ccc(Cl)cc32)s1	0.0	-2.1	0.0	-3.9	23.5*
Cc1cccc(OCCCN2CCC(C(O)(c3ccccc3)c3ccccc3)CC2)c1	-6.4	-0.4	-0.2	.	34.5*
Cc1nc(NC(C)C)c2oc3ccccc3c2n1	.	.	.	1.5	.
COCC(=O)N1[C@@H](CO)[C@H](c2ccc(-c3cccc(OC)c3)cc2)C12CN(C(C)=O)C2	-2.1	-6.6	-0.1	.	30.9*
COC(=O)C1CCN(Cc2ccc(OCCCN3CCN(c4ccc([N+](=O)[O-])cc4)CC3)cc2)CC1	5.0	15.8*	-1.0	.	3.8
C[C@H](CO)N1C[C@H](C)[C@@H](CN(C)C(=O)Cc2ccccc2)OCc2cnnn2CCCC1=O	-1.2	-0.8	2.6	3.9	12.4
C[C@@H]1CN([C@@H](C)CO)C(=O)Cc2cc(NS(C)(=O)=O)ccc2O[C@H]1CN(C)Cc1ccccc1	1.1	6.5	-0.3	0.4	5.0
C[C@@H]1CCCCO[C@H](CN(C)Cc2ccc(C(F)(F)F)cc2)[C@@H](C)CN([C@@H](C)CO)C(=O)c2cc(NS(=O)(=O)c3ccc(F)cc3)ccc2O1	-0.4	19.5*	1.5	0.1	-3.7
COc1ccc(S(=O)(=O)N(C)C[C@@H]2Oc3ccc(NC(=O)Nc4ccc5c(c4)OCO5)cc3CC(=O)N([C@H](C)CO)C[C@H]2C)cc1	-0.7	7.2	13.8	1.5	-7.6
NCCCCCCNC(=O)[C@H]1C[C@H]2C(=O)N[C@@H](Cc3ccccc3)C(=O)N2[C@H]1c1cccc(OCCO)c1	2.3	1.2	.	3.2	21.2*
SMILES	ERAP1 inh	SIRT5 inh	E-sel inducer	PglD DTNB	DENV2 CPE rescue
CCOC(=O)[C@]12CCCC=C1N(CCC1=CCCCC1)C(=O)[C@H](CC(=O)NCc1ccc(OC)c(OC)c1)C2	-0.3	2.4	-0.3	.	38.0*
O=C(Cn1cnc2cc([N+](=O)[O-])ccc2c1=O)NCc1ccc(Cl)cc1	0.9	-3.8	.	.	-1.8
COCCN(C(=O)COC(=O)c1ccc2c(c1)OCO2)c1c(N)n(Cc2ccccc2)c(=O)[nH]c1=O	3.9	.	0.0	10.6	-3.5
Cc1ccc(S(=O)(=O)Nc2ccc3c(c2)C(=O)N([C@@H](C)CO)C[C@H](C)[C@@H](CN(C)C(=O)Nc2cccc4ccccc24)OCCCC[C@H](C)O3)cc1	5.0	16.4*	0.2	2.9	0.8
CC(C)c1ccc(S(=O)(=O)N2CCC(C(=O)NCC3(N(C)C)CCCCC3)CC2)cc1	0.6	-1.7	.	-2.0	4.2
C[C@@H]1CCCCO[C@H](CN(C)S(=O)(=O)c2ccc(Cl)cc2)[C@@H](C)CN([C@@H](C)CO)C(=O)c2cc(NC(=O)Nc3ccc(F)cc3)ccc2O1	-2.7	2.5	.	-3.3	23.4*
C[C@@H]1CN([C@@H](C)CO)C(=O)Cc2cc(NS(=O)(=O)c3ccccc3)ccc2O[C@H]1CN(C)Cc1ccc(Oc2ccccc2)cc1	0.1	13.6	-0.1	1.0	-26.3
COc1ccc(S(=O)(=O)Nc2ccc3c(c2)C(=O)N([C@@H](C)CO)C[C@H](C)[C@@H](CN(C)Cc2ccc(Cl)c(Cl)c2)O3)cc1	-0.1	1.3	80.0*	0.1	?
C[C@@H](O)CC#Cc1ccc2oc(=O)c(-n3cc(-c4ccsc4)nn3)cc2c1	1.3	.	-0.1	-5.7	19.6
O=C(COC(=O)/C=C/c1cccc([N+](=O)[O-])c1)Nc1cccnc1Cl	1.5	.	123.8*	.	6.0
Cc1ccc(CC(=O)Nc2cccc(C(=O)Nc3c(C)n(C)n(-c4ccccc4)c3=O)c2)cc1C	3.5	-0.1	.	-0.9	30.5*
Oc1ccc(-c2nc3ccccc3s2)c(O)c1	0.5	-13.8	3.4	.	3.0
CCc1cc2c(C)cc(=O)oc2cc1OC(=O)C1CCCN1C(=O)OC(C)(C)C (stereo not drawn)	.	.	.	-4.9	.
Brc1cccc(/C=N/Nc2nn[nH]n2)c1	-1.0	5.4	0.0	.	6.9
COc1ccc(NC(=O)c2cc(S(=O)(=O)N3CCCCC3)c[nH]2)cc1	.	.	111.1*	0.1	3.6
Cn1c(Cn2c(=O)sc3ccccc32)nnc1SCC(N)=O	.	.	0.3	2.2	?
O=C(Nc1ccc2ccccc2n1)c1ccc(Cl)cc1	-1.5	-1.4	-0.1	4.1	2.5
O=C(/C=C/c1ccccc1)NC(=S)N1CCSCC1	-1.1	1.0	-3.6	.	-13.9
CC(C)(C)OC(=O)NCCOCCOCCNc1ncnc2ccc(Br)cc12	0.9	1.9	.	.	20.1*
COCC(=O)N[C@H]1CC[C@H](CC(=O)N2CCCCC2)O[C@H]1CO	-1.2	11.6	-0.3	6.9	-2.3
COc1ccc(NC(=O)Nc2ccc3c(c2)C(=O)N([C@H](C)CO)C[C@H](C)[C@@H](CN(C)S(=O)(=O)c2ccccc2)OCCCC[C@@H](C)O3)cc1	-1.7	8.8	.	0.5	-4.1
COCC(=O)Nc1ccc2c(c1)C(=O)N(C)C[C@@H](OC)[C@H](C)CN(Cc1ccccn1)[C@H](C)CO2	-2.7	22.6*	-0.1	0.6	10.8
CNc1nc(NCc2ccc(C)cc2C)c2sccc2n1	2.6	-1.9	-0.2	4.9	9.8
COc1ccc(-c2c(-c3cc(OC)cc(OC)c3)n(C)c3ccc(Br)cc23)cc1	.	.	0.2	-6.6	31.9*
CC(C)NC(=O)N1[C@H](CO)[C@H]2c3ccccc3N(C(=O)Nc3ccccc3)C[C@H]21	0.0	-1.3	0.3	3.9	20.5*

High-throughput results as filed in PubChem.
